Test results published in ChEMBL document CHEMBL1155269, “Synthesis and antibacterial activity of some new heterocycles incorporating phthalazine” (2009).

Tests used:
Escherichia coli = test: Antibacterial activity against Escherichia coli at 2 mg/ml after 24 hrs by agar diffusion assay; format: functional; details: read-out: DIZ
How it was run: (§1)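 Agar diffusion; compounds applied as 2 mg ml−1 solutions in DMSO to agar media seeded with the test bacterium (cultures maintained on nutrient agar). DMSO-only control included for each organism; ampicillin and chloramphenicol references at 2 mg ml−1. Plates incubated 24 h at 30 °C, then inhibition zone diameter (mm) measured.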

Bacillus thuringiensis = test: Antibacterial activity against Bacillus thuringiensis at 2 mg/ml after 24 hrs by agar diffusion assay; format: functional; details: read-out: DIZ; how it was run: as §1

| SMILES | zone of inhibition at 2000 µg/mL (Escherichia coli) | zone of inhibition at 2000 µg/mL (Bacillus thuringiensis) |
| --- | --- | --- |
| CS/C(Nc1ccccc1)=C(/C#N)C(=O)N1NC(=O)C2C3c4ccccc4C(c4ccccc43)C2C1=O (centres undefined) | 30 mm | 26 mm |
| O=C(N[C@H](CO)[C@H](O)c1ccc([N+](=O)[O-])cc1)C(Cl)Cl [CHLORAMPHENICOL] | 23 mm | 20 mm |
| CC1=Nc2c(sc(=S)n2-c2ccccc2)C(=O)N2C(=O)C3C4c5ccccc5C(c5ccccc54)C3C(=O)N12 (centres undefined) | 11 mm | 16 mm |
| CC1(C)S[C@@H]2[C@H](NC(=O)[C@H](N)c3ccccc3)C(=O)N2[C@H]1C(=O)O [AMPICILLIN] | 18 mm | 19 mm |
| N#CC(C(=O)N1NC(=O)C2C3c4ccccc4C(c4ccccc43)C2C1=O)=C1SCCS1 (centres undefined) | – | 13 mm |
| CSC(=S)C(C#N)C(=O)N1NC(=O)C2C3c4ccccc4C(c4ccccc43)C2C1=O (centres undefined) | 22 mm | 22 mm |
| O=C1NN(C(=O)c2cc3ccccc3oc2=O)C(=O)C2C3c4ccccc4C(c4ccccc43)C12 (centres undefined) | 15 mm | 16 mm |
| O=C1C2C3c4ccccc4C(c4ccccc43)C2C(=O)N2C(=O)c3sc(=S)n(-c4ccccc4)c3N=CN12 (centres undefined) | 12 mm | 13 mm |
| N#CC(Br)(Br)C(=O)N1NC(=O)C2C3c4ccccc4C(c4ccccc43)C2C1=O (centres undefined) | 29 mm | 27 mm |
| N=c1oc2ccccc2cc1C(=O)N1NC(=O)C2C3c4ccccc4C(c4ccccc43)C2C1=O (centres undefined) | 12 mm | 20 mm |
| N#CC(C(=O)N1NC(=O)C2C3c4ccccc4C(c4ccccc43)C2C1=O)=C1SCCCS1 (centres undefined) | 16 mm | 15 mm |
| Cc1cc(C)c2c(N/N=C(\C#N)C(=O)N3NC(=O)C4C5c6ccccc6C(c6ccccc65)C4C3=O)n[nH]c2n1 (centres undefined) | 30 mm | 20 mm |
| Nc1c(C(=O)N2NC(=O)C3C4c5ccccc5C(c5ccccc54)C3C2=O)sc(=S)n1-c1ccccc1 (centres undefined) | 11 mm | 16 mm |
| CC1=Nc2c(s/c(=N\N)n2-c2ccccc2)C(=O)N2C(=O)C3C4c5ccccc5C(c5ccccc54)C3C(=O)N12 (centres undefined) | 13 mm | 19 mm |
| N#CC(Br)C(=O)N1NC(=O)C2C3c4ccccc4C(c4ccccc43)C2C1=O (centres undefined) | 20 mm | 16 mm |
